Results gathered from unrelated publications.
Lines come from different studies, so protocols differ.
Observed: metabolic stability

CN(C)CCc1c[nH]c2ccccc12
half-life (human, hepatocytes; 0.6 µM): 98.9 min

Cc1nc2c(=O)n(C)c(=O)nc-2n(C)n1
half-life (human, liver microsomes): > 186 min

CCCCCn1nc(C(=O)Nc2cccc3ccccc23)c2ccccc21
half-life (male human, liver microsomes; 1 µM, pH 7.4): 1.7 min

O=c1c2ccccc2sn1Cc1ccc(Cl)cc1
half-life (human, liver microsomes): 300 min

C[C@]12CC[C@H]3[C@@H](CCC4=CC(=O)CC[C@@]43C)[C@@H]1CC[C@@H]2O
half-life (human, liver microsomes; 1 µM): 14.9 min

C=C1NC(=O)[C@H](C)N(O)C(=O)[C@H]([C@@H](O)C(N)=O)N(C)C(=O)[C@H](C)OC(=O)[C@@H]2C[C@H](C)CN2C1=O
half-life (human, liver microsomes): > 120 min

CC(C)NCC(O)COc1cccc2ccccc12 (stereo not shown)
half-life (human, liver microsomes; 2 µM): > 40 min

O=C(c1cc(-n2sc3ncccc3c2=O)ccc1Cl)N1CCOCC1
half-life (human, liver microsomes): > 120 min

Cc1cnc(Nc2ccc(C(=O)NC3CCN(C(=O)COCCOCCOCC(=O)N4CCC(NC(=O)c5ccc(Nc6ncc(C)c(Nc7ccc(Cl)c(NS(=O)(=O)C(C)(C)C)c7)n6)cc5F)CC4)CC3)c(F)c2)nc1Nc1ccc(Cl)c(NS(=O)(=O)C(C)(C)C)c1
half-life (human, liver microsomes): 3.6 min

N=c1c2c(-c3ccccc3)c(-c3ccccc3)n(Cc3ccccc3)c2ncn1[C@H]1CC[C@H](O)CC1
half-life (human, liver S9; 1 µM): > 120 min

C#Cc1ccc2c(c1)C(c1ccccn1)=NCc1c(-c3cnco3)ncn1-2
half-life (human, liver microsomes): 1500 min

CCCCCn1cc(C(=O)Nc2cccc3ccccc23)c2ccccc21
half-life (male human, liver microsomes; 1 µM, pH 7.4): 2.3 min

NCCc1c[nH]c2ccc(O)cc12
half-life (human, hepatocytes; 5 µM): 33 min

Cc1cc(C)nc(Nc2ncc(C(=O)NCCc3c(C)[nH]c4ccccc34)cn2)c1
half-life (human, liver microsomes; 1 µM): 28 min

CN1CCCCC1Cn1cc(C(=O)c2cc([N+](=O)[O-])ccc2I)c2ccccc21 (racemic)
half-life (human, liver microsomes): 5.9 min

CCCCCCCCCCCCCCCCCCCCOP(=O)(O)CO[C@H](C)Cn1cnc2c(N)ncnc21.N
half-life (human, liver microsomes; 3 µM, 30 min, pH 7.4): 49 min
